Tests used:
[1] = target: GABA-A receptor; anion channel; test: Affinity benzodiazepine receptor as ability to displace [3H]flunitrazepam from binding to membrane preparations from rat cerebral cortex.; format: tissue-based
In short: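 Rat cerebral cortex homogenised in ice-cold 50 mM Tris-HCl pH 7.4, centrifuged twice at 20000g and resuspended; 0.4-0.5 mg protein incubated with 0.5 nM [3H]flunitrazepam for 60 min at 0 °C. Filtration, then scintillation counting. Nonspecific binding defined with 5 μM diazepam. pIC50 from means of 3 experiments run in duplicate.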

Translocator protein [2] = target: T1, Translocator protein (Rattus norvegicus, UniProt P16257); test: Displacement of [3H]-PK 11195 from peripheral-type benzodiazepine receptor of rat cerebral cortex membranes; format: cell membranes, Membrane
T1 sequence (P16257 whole entry, looked up): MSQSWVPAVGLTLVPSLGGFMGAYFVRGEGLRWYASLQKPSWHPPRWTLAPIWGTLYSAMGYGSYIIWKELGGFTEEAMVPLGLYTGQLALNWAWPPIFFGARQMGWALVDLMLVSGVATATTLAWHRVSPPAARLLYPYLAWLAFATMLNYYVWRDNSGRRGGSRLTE

Translocator protein [3] = target: T1, Translocator protein; test: Displacement of [3H]-PK 11195 from peripheral-type benzodiazepine receptor of rat ovary membranes; format: cell membranes, Female gonad, Membrane
[4] = target: T2, GABA-A receptor; alpha-1/beta-2/gamma-2 (Homo sapiens) (UniProt P14867+P47870+P18507); test: Modulatory activity against human GABA-A receptor alpha-1-beta-2-gamma-2 subunits expressed in Xenopus laevis Oocytes at 10 uM; format: cell-based
In short: (§1)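 Xenopus stage V–VI oocytes, defolliculated with collagenase, nuclear-injected with α1, β2, γ2 cDNAs and cultured at 19 °C. Two-electrode voltage clamp at -70 mV began about 24 h later, under MBS perfusion at room temperature. Drug applied for 20 s; value is percent change of the current evoked by GABA EC20 (2-10 μM). Means from 6–14 oocytes ± SEM.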

[5] = target: T2, GABA-A receptor; alpha-1/beta-2/gamma-2 (Homo sapiens); test: Modulatory activity against human GABA-A receptor alpha-1-beta-2-gamma-2 subunits expressed in Xenopus laevis Oocytes at 100 uM; format: cell-based; in short: as §1
[6] = target: T2, GABA-A receptor; alpha-1/beta-2/gamma-2 (Homo sapiens); test: Modulatory activity against human GABA-A receptor alpha-1-beta-2-gamma-2 subunits expressed in Xenopus laevis Oocytes at 50 uM; format: cell-based; in short: as §1

Structure (SMILES): CCCN(CCC)C(=O)Cc1c(-c2ccccc2)nc2ccc(C(N)=O)cn12
- pIC50 [1]: 5.58
- IC50 (Translocator protein [2]): 457 nM
- IC50 (Translocator protein [3]): 302 nM

Structure (SMILES): CCCN(CCC)C(=O)Cc1c(-c2ccc(Cl)cc2)nc2c(N)cccn12
- pIC50 [1]: 5.07
- IC50 (Translocator protein [2]): 6.31 nM
- IC50 (Translocator protein [3]): 4.57 nM

Structure (SMILES): CCC(C)N(C)C(=O)c1cc2ccccc2c(-c2ccccc2Cl)n1 (configuration not stated) [PK-11195]
- pIC50 [1]: 4.67
- Activity [4]: -16
- Activity [5]: 91
- Activity [6]: 4.3

Structure (SMILES): CCCN(CCC)C(=O)Cc1c(-c2ccc(Cl)cc2)nc2c(C)cccn12
- pIC50 [1]: 2.4
- IC50 (Translocator protein [2]): 1.41 nM
- IC50 (Translocator protein [3]): 2.82 nM
- Activity [4]: -9.6
- Activity [5]: < -44.3
- Activity [6]: < -38.7

Structure (SMILES): CCN(CC)C(=O)Cc1c(-c2ccccc2)nc2ccccn12
- pIC50 [1]: 5.68
- IC50 (Translocator protein [2]): 437 nM
- IC50 (Translocator protein [3]): 525 nM

Structure (SMILES): CCCCN(CCCC)C(=O)Cc1c(-c2ccc(Cl)cc2)nc2ccccn12
- pIC50 [1]: 7.04
- IC50 (Translocator protein [2]): 5.89 nM
- IC50 (Translocator protein [3]): 10.5 nM
- Activity [4]: < 23.2
- Activity [5]: < 23.9
- Activity [6]: < 35

Structure (SMILES): CCCN(CCC)C(=O)Cc1c(-c2ccccc2)nc2ccc([N+](=O)[O-])cn12
- pIC50 [1]: 5.47
- IC50 (Translocator protein [2]): 7.59 nM
- IC50 (Translocator protein [3]): 7.76 nM

Structure (SMILES): CCCN(CCC)C(=O)Cc1c(-c2ccccc2)nc2c(OC)cccn12
- pIC50 [1]: 5.27
- IC50 (Translocator protein [2]): 46.8 nM
- IC50 (Translocator protein [3]): 49 nM

Structure (SMILES): CCCNC(=O)Cc1c(-c2ccc(Cl)cc2)nc2ccccn12
- pIC50 [1]: 6.93
- IC50 (Translocator protein [2]): 589 nM
- IC50 (Translocator protein [3]): 1620 nM

Structure (SMILES): CCCN(CCC)C(=O)Cc1c(-c2ccccc2)nc2ccccn12
- pIC50 [1]: 6.28
- IC50 (Translocator protein [2]): 100 nM
- IC50 (Translocator protein [3]): 95.5 nM

Structure (SMILES): CCCN(CCC)C(=O)Cc1c(-c2ccccc2)nc2c(N)cccn12
- pIC50 [1]: 5.27
- IC50 (Translocator protein [2]): 4.27 nM
- IC50 (Translocator protein [3]): 5.75 nM

Structure (SMILES): CCCN(CCC)C(=O)Cc1c(-c2ccccc2)nc2c(C)cccn12
- pIC50 [1]: 4.85
- IC50 (Translocator protein [2]): 20 nM
- IC50 (Translocator protein [3]): 41.7 nM

Structure (SMILES): CCCN(CCC)C(=O)Cc1c(-c2ccc(Cl)cc2)nc2c(Cl)cccn12
- pIC50 [1]: 2.4
- IC50 (Translocator protein [2]): 4.27 nM
- IC50 (Translocator protein [3]): 7.41 nM
- Activity [4]: 4.5
- Activity [5]: -15.2
- Activity [6]: -6.1

Structure (SMILES): CCCNC(=O)Cc1c(-c2ccccc2)nc2ccccn12
- pIC50 [1]: 6.09
- IC50 (Translocator protein [2]): 2000 nM
- IC50 (Translocator protein [3]): 2000 nM

Structure (SMILES): CCCN(CCC)C(=O)Cc1c(-c2ccccc2)nc2c(C)cc(Br)cn12
- pIC50 [1]: 4.27
- IC50 (Translocator protein [2]): 1.62 nM
- IC50 (Translocator protein [3]): 2.63 nM

Structure (SMILES): CCCN(CCC)C(=O)Cc1c(-c2ccc(Cl)cc2)nc2c([N+](=O)[O-])cccn12
- pIC50 [1]: 5
- IC50 (Translocator protein [2]): 5.75 nM
- IC50 (Translocator protein [3]): 8.71 nM

Structure (SMILES): CCCN(CCC)C(=O)Cc1c(-c2ccc(Cl)cc2)nc2c(Cl)cc(Cl)cn12 [ALPDEM]
- pIC50 [1]: 2.4
- IC50 (Translocator protein [2]): 1 nM
- IC50 (Translocator protein [3]): 2.63 nM

Structure (SMILES): CCCN(CCC)C(=O)Cc1c(-c2ccc(Cl)cc2)nc2c(Br)cc(Br)cn12
- pIC50 [1]: 5
- IC50 (Translocator protein [2]): 0.794 nM
- IC50 (Translocator protein [3]): 1.58 nM

Structure (SMILES): CCCN(CCC)C(=O)Cc1c(-c2ccccc2)nc2ccc(C(=O)OC)cn12
- pIC50 [1]: 4.92
- IC50 (Translocator protein [2]): 16.6 nM
- IC50 (Translocator protein [3]): 26.9 nM
- Activity [4]: 17.1
- Activity [5]: 11.6
- Activity [6]: 11.4

Structure (SMILES): CCCN(CCC)C(=O)Cc1c(-c2ccc(Cl)cc2)nc2c(OC)cccn12
- pIC50 [1]: 4.19
- IC50 (Translocator protein [2]): 16.6 nM
- IC50 (Translocator protein [3]): 20.9 nM

Structure (SMILES): CCCCN(CCCC)C(=O)Cc1c(-c2ccccc2)nc2ccccn12
- pIC50 [1]: 6.3
- IC50 (Translocator protein [2]): 17 nM
- IC50 (Translocator protein [3]): 22.9 nM
- Activity [4]: 17.4
- Activity [5]: < 58.2
- Activity [6]: < 44.6

Structure (SMILES): CCCCNC(=O)Cc1c(-c2ccccc2)nc2c(Cl)cc(Cl)cn12
- pIC50 [1]: 4
- IC50 (Translocator protein [2]): 295 nM
- IC50 (Translocator protein [3]): 389 nM

Structure (SMILES): CCCN(CCC)C(=O)Cc1c(-c2ccccc2)nc2c(NC(C)=O)cccn12
- pIC50 [1]: 4.96
- IC50 (Translocator protein [2]): 257 nM
- IC50 (Translocator protein [3]): 447 nM

Structure (SMILES): CCCCCCN(CCCCCC)C(=O)Cc1c(-c2ccccc2)nc2ccccn12
- pIC50 [1]: 3.93
- IC50 (Translocator protein [2]): 19.1 nM
- IC50 (Translocator protein [3]): 13.2 nM

Structure (SMILES): CCCN(CCC)C(=O)Cc1c(-c2ccc(Cl)cc2)nc2c(Cl)cc(C(F)(F)F)cn12
- pIC50 [1]: 5
- IC50 (Translocator protein [2]): 1.82 nM
- IC50 (Translocator protein [3]): 2.82 nM

Structure (SMILES): CCCN(CCC)C(=O)Cc1c(-c2ccc(Cl)cc2)nc2c(NC)cccn12
- pIC50 [1]: 4
- IC50 (Translocator protein [2]): 3.72 nM
- IC50 (Translocator protein [3]): 7.94 nM

Structure (SMILES): CCCCCCN(CCCCCC)C(=O)Cc1c(-c2ccc(Cl)cc2)nc2ccccn12
- pIC50 [1]: 3.83
- IC50 (Translocator protein [2]): 182 nM
- IC50 (Translocator protein [3]): 178 nM

Structure (SMILES): CCCN(CCC)C(=O)Cc1c(-c2ccccc2)nc2c(Cl)cccn12
- pIC50 [1]: 4.59
- IC50 (Translocator protein [2]): 22.9 nM
- IC50 (Translocator protein [3]): 15.8 nM

Structure (SMILES): CCCN(CCC)C(=O)Cc1c(-c2ccc(Cl)cc2)nc2ccccn12
- pIC50 [1]: 7.19
- IC50 (Translocator protein [2]): 10 nM
- IC50 (Translocator protein [3]): 33.1 nM

Structure (SMILES): CCCN(CCC)C(=O)Cc1c(-c2ccc(Cl)cc2)nc2c(NC(C)=O)cccn12
- pIC50 [1]: 4.09
- IC50 (Translocator protein [2]): 10 nM
- IC50 (Translocator protein [3]): 33.1 nM

Structure (SMILES): CCCN(CCC)C(=O)Cc1c(-c2ccccc2)nc2c([N+](=O)[O-])cccn12
- pIC50 [1]: 4.8
- IC50 (Translocator protein [2]): 85.1 nM
- IC50 (Translocator protein [3]): 120 nM

Structure (SMILES): CCCN(CCC)C(=O)Cc1c(-c2ccccc2)nc2c(Cl)cc(Cl)cn12
- pIC50 [1]: 2.4
- IC50 (Translocator protein [2]): 3.02 nM
- IC50 (Translocator protein [3]): 4.27 nM

Source: ChEMBL document CHEMBL1132659, “Novel 2-phenylimidazo[1,2-a]pyridine derivatives as potent and selective ligands for peripheral benzodiazepine receptors: synthesis, binding affinity, and in vivo studies” (J Med Chem, 1999)
